Consider eight compounds from ChEMBL document CHEMBL1123658, “1-(2-pyridinyl)piperazine derivatives with antianaphylactic, antibronchospastic, and mast cell stabilizing activities” (J Med Chem, 1987).

As usually defined, the LD50 is the dose at which mortality reaches 50%. The inhibition in vivo is the share of the control response that was lost under treatment. A low value points to a response near the control.

The test system of data set [1] is Mus musculus. In words: In vivo toxic effect was determined in mouse after intraperitoneal administration with 10% aqueous acacia gum; NA means poorly absorbed. Format: toxicity, organism-based. The following applies: ip. The method, boiled down: (§1)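 Female albino mice (20-30 g), 10 animals per dose, dosed intraperitoneally with compound in solution or suspension; compounds tested as salts unless noted. Mortality was recorded over 7 days.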

Data set [2] deals with Rattus norvegicus. The data set is described as follows: Rat PCA Test(50% inhibition of spot areas)in the female albino rats after (ip) administration in 10% aqueous acacia gum;Value ranges from(44-250). The data set is classed as functional. The following applies: read-out: ID50 (the source's name). Put shortly:
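Antiserum came from female rats given 1% egg albumin in 0.9% NaCl intramuscularly plus Haemophilus pertussis vaccine (2 × 10^10 organisms) intraperitoneally, and was collected 12 days later. Recipient rats (200-250 g) got it intradermally at a ventral site. After 24 h, groups of 10 received vehicle or compound ip. At 30 min they were challenged iv with 0.3% egg albumin plus 1% Evans blue. Blued skin areas were measured 30 min later.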

The test system of data set [3] is Rattus norvegicus. In words: Rat PCA Test(50% inhibition of spot areas)in the female albino rats after oral administration in 10% aqueous acacia gum. Format: functional. The following applies: read-out: ID50 (the source's name). The method, boiled down:
(§2)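 Female rats (200-250 g) were passively sensitized by ventral intradermal anti-egg-albumin antiserum. This was raised in rats by intramuscular 1% egg albumin plus ip H. pertussis vaccine, with serum taken at 12 days. After 24 h, groups of 10 were dosed orally with compound or vehicle (10 mL/kg). At 60 min, iv challenge used 0.3% egg albumin with 1% Evans blue. Blued areas were measured after 30 min.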

For data set [4], the system named is Cavia porcellus. In words: Antibronchospatic activity determined by histamine stimulated bronchospasm inhibition in guinea pigs after(i.v.) administration. The data set is classed as functional, Bronchiole. The method, boiled down:
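Guinea pigs, Konzett–Rössler preparation. Bronchospasm was induced with histamine. Compound was given iv (1 mL/kg) 1 min before the agonist, dissolved in saline or saline with slight excess HCl or CH3SO3H (pH 3.5–4). Three doses were tested in duplicate, chosen to give 20–90% inhibition. ID75 was read graphically from log dose–response curves.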

Data set [5] in a line: In vivo toxicity in mouse after oral administration with 10% aqueous acacia gum. Format: organism-based. Put shortly: (§3)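 Female albino mice, 20-30 g. Compound given orally as solution or suspension in 10% aqueous acacia gum, 10 animals per dose. Deaths recorded over 7 days.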
Data set [6] is described as follows: In vivo toxic effect was determined in mouse after intraperitoneal administration with 10% aqueous acacia gum; value ranges from 0.28-0.52. The data set is classed as toxicity, organism-based. The following applies: ip. Put shortly:
as §1

Data set [7] can be described thus: In vivo toxic effect was determined in mouse after oral administration with 10% aqueous acacia gum; value ranges from 0.41-0.93. The data set is classed as toxicity, organism-based.
Data set [8] deals with Rattus norvegicus. The data set is described as follows: Rat PCA Test(50% inhibition of spot areas)in the female albino rats after (ip) administration in 10% aqueous acacia gum. Format: functional. The following applies: read-out: ID50 (the source's name). The method, boiled down: (§4)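 Female albino rats (200–250 g) received intradermal ventral injections of rat anti-egg-albumin antiserum; donors were raised with egg albumin im plus H. pertussis ip, and serum was taken at 12 days. 24 h later, compound was given ip in 10% acacia gum (10 mL/kg), 10 rats/group. Challenge 30 min later was iv 0.3% egg albumin plus 1% Evans blue. Blued areas were measured 30 min after challenge.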

Data set [9] in a line: In vivo toxic effect was determined in mouse after intraperitoneal administration with 10% aqueous acacia gum; value ranges from 4.25-7.74. The following applies: ip. Format: toxicity, organism-based. Put shortly:
as §1

Data set [10] relates to Rattus norvegicus. The data set is described as follows: Rat PCA Test(50% inhibition of spot areas)in the female albino rats after oral administration in 10% aqueous acacia gum; value ranges from 8-11. Format: functional. The following applies: read-out: ID50 (the source's name). Put shortly:
as §2

Data set [11] concerns Rattus norvegicus. In words: Inhibition of mast cell degranulation was assessed in female albino rats at a dose of 23 umol/kg iv. Format: functional.
For data set [12], the system named is Rattus norvegicus. In words: Inhibition of mast cell degranulation was assessed in female albino rats at a dose of 22 umol/kg iv. The data set is classed as functional.
A short description of data set [13]: In vivo toxic effect was determined in mouse after oral administration with 10% aqueous acacia gum; value ranges from 0.66-1.27. Format: toxicity, organism-based.
The test system of data set [14] is Rattus norvegicus. In words: Rat PCA Test(50% inhibition of spot areas)in the female albino rats after oral administration in 10% aqueous acacia gum; value ranges from 88-129. The data set is classed as functional. The following applies: read-out: ID50 (the source's name). The method, boiled down:
as §2

The test system of data set [15] is Rattus norvegicus. In words: Rat PCA Test(50% inhibition of spot areas)in the female albino rats after (ip) administration in 10% aqueous acacia gum; value ranges from 23-40. Format: functional. The following applies: read-out: ID50 (the source's name). Put shortly:
as §4

Data set [16] can be described thus: In vivo toxic effect was determined in mouse after intraperitoneal administration with 10% aqueous acacia gum; value ranges from 0.53-0.97. The following applies: ip. The data set is classed as toxicity, organism-based. Put shortly: as §1
The subject of data set [17] is Rattus norvegicus. The data set is described as follows: Rat PCA Test(50% inhibition of spot areas)in the female albino rats after (ip) administration in 10% aqueous acacia gum; value ranges from 115-142. Format: functional. The following applies: read-out: ID50 (the source's name). The method, boiled down:
as §4

The test system of data set [18] is Rattus norvegicus. In words: Inhibition of mast cell degranulation was assessed in female albino rats at a dose of 35 umol/kg iv. Format: functional.
Data set [19] relates to Rattus norvegicus. In words: Inhibition of mast cell degranulation was assessed in female albino rats at a dose of 48 umol/kg iv. The data set is classed as functional.
Data set [20] relates to Rattus norvegicus. In words: Rat PCA Test(50% inhibition of spot areas)in the female albino rats after (ip) administration in 10% aqueous acacia gum; value ranges from […]. Format: functional. The following applies: read-out: ID50 (the source's name). The method, boiled down:
as §4

Data set [21] in a line: In vivo toxic effect was determined in mouse after oral administration with 10% aqueous acacia gum; value ranges from 0.69-1.33. The data set is classed as toxicity, organism-based. The method, boiled down: as §3
Data set [22] can be described thus: In vivo toxic effect was determined in mouse after intraperitoneal administration with 10% aqueous acacia gum; value ranges from 0.55-1.17. The following applies: ip. The data set is classed as toxicity, organism-based. The method, boiled down:
as §1

Data set [23] can be described thus: In vivo toxic effect was determined in mouse after oral administration with 10% aqueous acacia gum;Value ranges from(5.68-7.37). Format: toxicity, organism-based. Put shortly:
as §3

Data set [24] in a line: In vivo toxic effect was determined in mouse after intraperitoneal administration with 10% aqueous acacia gum; value ranges from 1.02-1.35. The data set is classed as toxicity, organism-based. The following applies: ip. Put shortly: as §1

With `Cl.Cl.NC(=O)c1ccc(NC(=O)CCN2CCN(c3ccccn3)CC2)cc1`, the LD50 entry in [1] was “Not Active”; in data set [5] it was greater than 6400 µmol/kg. In addition, the ED50 in [2] was 124 µmol/kg; in data set [3] it was greater than 212 µmol/kg. The compound also gave an ID75 in data set [4] of 0.3 µM/kg.
For `Cl.Cl.N#Cc1ccc(NC(=O)CCN2CCN(c3ccccn3)CC2)cc1`, the LD50 in [6] worked out at 390 µmol/kg; in data set [7], 620 µmol/kg. Further, in [4], the ID75 worked out at 0.64 µM/kg. In addition, the ED50 in data set [8] is greater than 39 µmol/kg.
`O=C(O)CCN1CCN(c2ccccn2)CC1` registered an ID75 in data set [4] of 5.23 µM/kg. The LD50 in data set [9] turned out to be 5540 µmol/kg. For the same compound, the ED50 in data set [8] is greater than 1280 µmol/kg.
With `O=c1[nH]c2ccccc2n1CCCN1CCN(C(c2ccccc2)c2ccccc2)CC1` [OXATOMIDE], the ED50 in data set [10] is 9 µmol/kg. Further, the inhibition in vivo at 23 µmol/kg in [11] stood at 40%. The compound further registered an ID75 in data set [4] of 0.08 µM/kg. In data set [5], this compound had an LD50 greater than 7300 µmol/kg.
Compound `CCOC(=O)c1ccc(NC(=O)CCN2CCN(c3ccccn3)CC2)cc1.Cl.Cl` registered an inhibition in vivo at 22 µmol/kg in data set [12] of 83%. Also, the LD50 turned out to be 920 µmol/kg in data set [13] and 660 µmol/kg in data set [16]. Further, the ED50 in data set [14] is 107 µmol/kg; in data set [15], 30 µmol/kg. Besides, the ID75 in data set [4] is 0.17 µM/kg.
On to `CCOC(=O)C(=O)Nc1ccc(NC(=O)CCN2CCN(c3ccccn3)CC2)cc1`, for which the ED50 in data set [17] amounted to 127 µmol/kg. Further, the inhibition in vivo at 35 µmol/kg in [18] was determined as 7%. The compound further gave an ID75 in data set [4] of 0.23 µM/kg. This compound registered a median lethal dose (LD50) in data set [5] greater than 7050 µmol/kg.
Compound `Cl.Cl.O=C(CCN1CCN(c2ccccn2)CC1)Nc1ccc(Cl)cc1` gave an inhibition in vivo at 48 µmol/kg in [19] of 0%. Also, the ED50 in data set [20] is 43 µmol/kg; in [3] it was greater than 96 µmol/kg. Moreover, the LD50 in [21] was 960 µmol/kg; in data set [22], 620 µmol/kg.
As to `COc1cccc(NC(=O)CCN2CCN(c3ccccn3)CC2)c1.Cl.Cl`, the 50% lethal dose (LD50) in data set [23] amounted to 7100 µmol/kg; in data set [24], 1180 µmol/kg. This compound yielded an ID75 in data set [4] of 0.56 µM/kg. The ED50 in [8] is greater than 118 µmol/kg.
